Drawing on ChEMBL document CHEMBL4513216, “Probing the Open Global Health Chemical Diversity Library for Multistage-Active Starting Points for Next-Generation Antimalarials” (ACS Infect Dis, 2020), this text covers cytotoxicity for 97 compounds.

The nature of the series: Toxicity liver stage against HepG2, at 10uM. Type of series: cell-based. Details: test concentration 10 uM, cell line HepG2-A16-CD81EGFP. Particulars: human, HepG2-A16-CD81EGFP cells; read-out: INHIBITION
The essentials: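 Uninfected HepG2-A16-CD81EGFP cells, 3 × 10^3 per well, 1536-well, plated on prespotted compound at 10 μM final, parasite-free screening media added to match infected plates; puromycin 10 μM positive, DMSO 0.5% negative; run in parallel with 48 h PbLuc assay at 37 °C, 5% CO2; viability by CellTiter-Glo luminescence, normalized to controls.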
In the case of `Cc1ccc(NC(=O)Cn2ccc3c(=O)n(C)ccc32)cc1F`, the cytotoxicity at 10 µM was -2.74%.
Under `O=c1nc(SCc2cccnc2)c2c(n1CCO)CCCC2` stands 8.97%; under `COc1nn(C)cc1C(=O)N1CCC(c2ccccc2)C1` (configuration not stated), -2.18%.
Under `COC(C)(CNS(=O)(=O)c1cccnc1)c1ccccc1F` (configuration not stated) stands -0.403%.
With `CCS(=O)(=O)N1Cc2c(Cn3cccc3)nn(C(C)C)c2C1` the figure was 13.6%.
Take `CCOCC1CC2(CCN(C(=O)C3CCSCC3)CC2)CO1` (configuration not stated): the cytotoxicity at 10 µM is 2.5%.
With `OCCN1CCOC2(CCCN(c3ncccn3)C2)C1` (configuration not stated) the figure was 9.55%; with `COCC(=O)N1C[C@@H]2COC[C@]2(COC)C1`, 5.44%; with `CCOC[C@H]1CC[C@H]2[C@H](CCN2S(=O)(=O)Cc2ccccc2)O1`, 8.61%.
As to `CC(C)CCN1N=C(C(=O)N2CCCCCC2)S(=O)(=O)c2ccccc21`, the cytotoxicity at 10 µM is 11.8%.
As for `O=C(c1ccc(Cl)cc1-n1cnnn1)N1CCC2(CC1)OCCO2`, the cytotoxicity at 10 µM was 3.51%.
On to `CCOc1cccc(CNc2ccccc2C(F)(F)F)c1O`, for which the cytotoxicity at 10 µM is -4.17%.
With `COc1ccccc1OCC(=O)NCC(O)(c1ccccc1)C1CC1` (configuration not stated) the figure was -16.1%; with `CC(C)(C)C(=O)NCCn1ccc(-c2ccncc2)n1`, -26.7%.
On to `Cc1noc(C2CCC3(CCN(C(=O)c4c(C)noc4C)CC3)O2)n1` (configuration not stated), for which the cytotoxicity at 10 µM is -10.6%.
Regarding `O=C1CCCN1Cc1ncn2c1CN(C(=O)c1cccc(F)c1)CCC2`, the cytotoxicity at 10 µM is -12.1%.
Under `Cc1nn(Cc2ccc(C(=O)NCCCN3CCOCC3)o2)c(C)c1Cl` stands -5.47%.
Under `CCCn1c(N2CCCC(C)C2)nc2c(C)nn(C)c2c1=O` (configuration not stated) stands 13.4%; under `COc1c(C)cnc(CNCC(C)C)c1C`, -0.135%; under `CCOCCCNC(=O)c1cn(CC)nc1C`, 5.37%.
As for `Cc1noc(C)c1CC(=O)N[C@@H]1CC[C@@H](Oc2ccccc2)[C@@H]1O`, the cytotoxicity at 10 µM is 2.04%.
As to `Cc1ccccc1CC(=O)NCc1cnc(CC2CCN(C)CC2)cn1`, the cytotoxicity at 10 µM is -1.25%.
As to `CNC(=O)C1(Cc2cc(C(C)C)no2)CCN(Cc2ccccn2)C1` (configuration not stated), the cytotoxicity at 10 µM came out at 6.24%.
`CC(C(=O)N1CCCC1)n1nc(-c2cccs2)cc(N)c1=O` (configuration not stated): the cytotoxicity at 10 µM came out at 6.66%.
With `Cc1nn(C(C)C)cc1S(=O)(=O)N(C)Cc1nonc1C`, the cytotoxicity at 10 µM turned out to be 11.6%.
Under `CC(C)c1nnc(CCC(=O)N2CCOC(c3cnccn3)C2)o1` (configuration not stated) stands -2.01%.
`O=S(=O)(c1ccccc1)N1C[C@@H]2CCCCN(Cc3cccs3)[C@@H]2C1`: the cytotoxicity at 10 µM is 1.56%.
For the compound `Cc1ccc(S(=O)(=O)N2CCCC(c3n[nH]cc3C(=O)N(C)C)C2)cc1` (configuration not stated), the cytotoxicity at 10 µM was determined as 6.91%.
Under `CC(C)Nc1ncc(-c2ccncc2)c([C@@H]2CCCO2)n1` stands 10.8%; under `O=C(CCS(=O)(=O)C1CCCC1)N1CCC(O)(C(F)(F)F)C1` (configuration not stated), 18.9%; under `O=C(CNC(=O)Nc1c(F)cccc1Oc1ccccc1)NC1CC1`, 6.45%.
Consider `CC(=O)N1CCC(C(=O)NCCc2c[nH]c3cc(C)ccc23)CC1`, for which the cytotoxicity at 10 µM came to 18.1%.
As to `Cc1ncc2c(n1)CN(Cc1nc(-c3ccco3)oc1C)CC2`, the cytotoxicity at 10 µM turned out to be 2.2%.
With `OCCC1(NCc2ccc(-n3cccn3)cc2)CCOCC1`, the cytotoxicity at 10 µM is -146%.
With `O=C(NCC1CCOC1)c1cc(-c2ccc(Cl)cc2)n[nH]1` (configuration not stated) the figure was -14%.
In the case of `COC(=O)C(CNC(=O)Nc1cn[nH]c1)Cc1cccc(C)c1` (configuration not stated), the cytotoxicity at 10 µM came out at 1.37%.
Take `Cc1ccc(N(CCC#N)C(=O)CCc2cccnc2)cc1C`: the cytotoxicity at 10 µM was -7.68%.
Regarding `CN(CCC#N)C(=O)Cn1cnc2c(Br)cccc2c1=O`, the cytotoxicity at 10 µM is -1.6%.
As to `Cc1noc(CCCNC(=O)CNC(=O)c2cc3ccccc3[nH]2)n1`, the cytotoxicity at 10 µM was found to be 4.81%.
For the compound `c1cc(CCN2CCC(c3n[nH]c(C4CC4)n3)CC2)ccn1`, the cytotoxicity at 10 µM amounted to 3.39%.
`COc1ncccc1NC(=O)NCC1CC1`: the cytotoxicity at 10 µM was -2.45%.
For the compound `COc1cccc(NC(=O)Cc2c(C)nc3c(c2C)c(=O)[nH]n3C)c1`, the cytotoxicity at 10 µM turned out to be 5.05%.
With `CCS(=O)(=O)c1ccc(N2CCC(N)CC2)cc1` the figure was -6.44%; with `Cc1cc(CC(=O)NC(C)c2ccc(OCC3CC3)c(F)c2)n[nH]1` (configuration not stated), 4.75%.
For `CCOC(=O)C(C)Nc1cccc(COCc2ccco2)c1` (configuration not stated), the cytotoxicity at 10 µM turned out to be 2.1%.
As to `COC(=O)NCCCC(=O)NCC1(c2cccc(Cl)c2)CC1`, the cytotoxicity at 10 µM came out at 1.42%.
As for `CC(NCc1cnc(C2CCC2)s1)c1ccccc1-n1cccn1` (configuration not stated), the cytotoxicity at 10 µM turned out to be 0.33%.
Consider `CN(C)C(=O)CN1CCN(C(=O)C2CSc3ccccc3O2)CC1` (configuration not stated), for which the cytotoxicity at 10 µM was determined as 1.84%.
With `CN(C)c1ccc(C(=O)NCc2ccc(N3CCOCC3)cc2)cn1`, the cytotoxicity at 10 µM was determined as 6.03%.
Turning to `CCCn1nc(-c2nc(Cc3ccc(OC)cc3)no2)ccc1=O`, the cytotoxicity at 10 µM stood at 0.0197%.
With `Cc1cc(F)ccc1S(=O)(=O)N1CCN(C)Cc2ccccc21` the figure was 4.06%.
Take `O=C(CCn1ccccc1=O)Nc1ccc(F)c(Cl)c1`: the cytotoxicity at 10 µM is 13.1%.
For `CCCSCC(=O)Nc1ncn(CC(=O)NCc2ccccc2)n1`, the cytotoxicity at 10 µM was determined as 19.2%.
In the case of `Cc1cc(NC(=O)Cn2cc(C#N)c(=O)c3cc(Br)ccc32)no1`, the cytotoxicity at 10 µM was 16.5%.
With `CC1CN(C)c2ccccc2CN1C(=O)c1ccc[nH]1` (configuration not stated), the cytotoxicity at 10 µM is -28.4%.
Under `Cc1cc(CN2CCC(C3CCN(CCc4ccccc4)C3)CC2)[nH]n1` (configuration not stated) stands 7.19%.
On to `Cc1ccc2c(c1)c(CNC(C)Cn1ccnc1)nn2C` (configuration not stated), for which the cytotoxicity at 10 µM was -6.14%.
Under `COCCC1(CO)CCCN(Cc2ccc(C(F)(F)F)cc2)C1` (configuration not stated) stands -153%; under `CSc1ccc2cc(CN(C)CCCN(C)C)c(=O)[nH]c2c1`, -2.72%; under `CS(=O)(=O)NCC(=O)NCc1cccnc1-n1cnc2ccccc21`, 0.324%.
With `CN1CCN(C[C@@H]2CN(C(=O)CCc3cn[nH]c3)C[C@@H]2CO)CC1`, the cytotoxicity at 10 µM was -0.973%.
With `Cc1nc(N)sc1C(=O)N[C@H]1CN(CCO)C[C@@H]1C1CC1` the figure was 1.81%; with `COc1c(F)ccc(C(=O)N2CC[C@H](CO)[C@@H](O)C2)c1F`, -3.85%.
In the case of `Cc1cc2n(n1)CCN(c1nc(N)nc3c1CCNCC3)C2`, the cytotoxicity at 10 µM came out at 7.04%.
With `O=C(Cc1cc2c(cc1Cl)OCCO2)N1CC[C@H](CO)[C@H](O)C1`, the cytotoxicity at 10 µM came to 7.96%.
`O=C(NCC(F)(F)F)c1coc(COc2cccc(F)c2)n1`: the cytotoxicity at 10 µM is -148%.
As to `CCc1nc2c(c(NCc3cc(-c4cccnc4)no3)n1)CCNCC2`, the cytotoxicity at 10 µM stood at 0.811%.
For `CNc1nc(N2CCN(C3CCCCC3)C(CCO)C2)nc2c1CCC2` (configuration not stated), the cytotoxicity at 10 µM was -6.86%.
`OC[C@H]1CN(Cc2c(Cl)cccc2Cl)C[C@H]1CN1CCCCC1`: the cytotoxicity at 10 µM is -140%.
As for `CN(CCO)Cc1nnc(C2CCN(C(=O)c3cc[nH]c3)CC2)n1C`, the cytotoxicity at 10 µM amounted to 1.37%.
In the case of `Cc1ncsc1CN(Cc1ccccc1)Cc1ccncc1`, the cytotoxicity at 10 µM was -4.45%.
On to `CCN(Cc1cc(F)ccc1Cl)C1CCS(=O)(=O)C1` (configuration not stated), for which the cytotoxicity at 10 µM was 5.29%.
As to `CC(C)c1nccn1CCCNC(=O)c1ccc(-c2cncnc2)nc1`, the cytotoxicity at 10 µM came out at 16.1%.
In the case of `COC(=O)c1cc(OCC2CCC2)cc(C(=O)N[C@@H]2CNCC[C@H]2O)c1`, the cytotoxicity at 10 µM is -12%.
As to `Cn1ccnc1CN1CCN(CC(=O)NCc2ccccc2F)CC1`, the cytotoxicity at 10 µM was -22.1%.
Consider `CCC1c2ccsc2CCN1C(=O)NCc1cc(C)on1` (configuration not stated), for which the cytotoxicity at 10 µM is -10.2%.
Take `O=C(CCc1ccccn1)N1CCCC(n2cncn2)C1` (configuration not stated): the cytotoxicity at 10 µM is -15.5%.
With `O=C(c1cccc2cn[nH]c12)N1CCCC1c1noc(C2CC2)n1` (configuration not stated) the figure was -16.8%.
For `Cc1nc(C2CCN(C(=O)c3cc(C4CC4)[nH]n3)CC2)no1`, the cytotoxicity at 10 µM was -6.44%.
Take `Cn1c(C2CC2)nc2c1CCN(CCOc1cccc(F)c1)C2`: the cytotoxicity at 10 µM is -13.1%.
With `Cn1c(C2CC2)nc2c1CCN(CC(=O)Nc1nccs1)C2` the figure was -9.83%; with `CNC(=O)NC(=O)CCN1CCN(c2nccs2)CC1`, -11.1%; with `CS(=O)(=O)CCNC(=O)c1ccc(-c2ccco2)[nH]c1=O`, -22.8%.
As for `Cc1nn(C)c(C)c1C1CCCN1CC(=O)Nc1nccs1` (configuration not stated), the cytotoxicity at 10 µM is -21.6%.
Under `c1cnnc(N2CCCC(NCc3cccc4c3OCCCO4)C2)c1` (configuration not stated) stands -19.8%.
For the compound `CC(C)Oc1ncccc1CNC(=O)c1cc(C2CC2)on1`, the cytotoxicity at 10 µM was -17.7%.
With `COc1cc(C)nc(N2CCN(C(=O)c3ccoc3C)CC2)n1` the figure was -21.8%; with `CC(C)c1n[nH]c(C2CN(C(=O)c3cccc4cn[nH]c34)CCO2)n1` (configuration not stated), -5.31%; with `CC(C)N1CC(C(=O)NCCOc2ccc3c(c2)OCO3)CC1=O` (configuration not stated), -6.51%.
Under `O=C(NCCCn1ccnc1)N1CCN(c2cccs2)CC1` stands -2.53%.
For the compound `CN1CC(=O)N(c2cnn(C)c2)CC12CCN(Cc1nccn1C)C2` (configuration not stated), the cytotoxicity at 10 µM was -15.3%.
As to `CCO[C@H]1CO[C@@]2(CCCN(Cc3nc(C)cs3)C2)C1`, the cytotoxicity at 10 µM is -9.75%.
`Cc1nc(C2CCCNC2)nc2c1CCCN2Cc1ccccn1` (configuration not stated): the cytotoxicity at 10 µM was -2.76%.
Take `CN(C)C(=O)COC1COC2(CCN(CC3CCOCC3)CC2)C1` (configuration not stated): the cytotoxicity at 10 µM is -113%.
Under `CC1c2ncc(COCC3CCOCC3)n2CCN1Cc1cccnc1` (configuration not stated) stands 5.95%.
Turning to `Cc1ccc(CN2CC[C@@H](N3CCOCC3)[C@@H]2Cc2cccnc2)o1`, the cytotoxicity at 10 µM amounted to 9.55%.
With `Cn1ccc(C(=O)NC2CCC23CCN(CC2CCOCC2)CC3)c1` (configuration not stated), the cytotoxicity at 10 µM was -149%.
